Hits are enriched below; roughly 2.3% of the tested compounds scored in any of these assays.
bCat nuc transl: beta-catenin nuclear translocation modulation | HeLa beta-catenin nuclear translocation, immunofluorescence imaging | nuclear translocation activity, % at 5 µM | hit rate 0.3% among 190,000;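 active means nuclear translocation activity above 50% at 5 µM, with a well cell count of 50 or more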;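 further: per-cell ratio of nuclear to cytoplasmic median beta-catenin stain intensity; plate controls were DMSO negative control for no effect and GSK-3 inhibitor IX positive control for full effect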
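Technique: fluorescence imaging of beta-catenin antibody stain plus DAPI / Material: human HeLa cell line / Incubation: compound treatment 24 h, 37°C, 5% CO2 / Read-out basis: % activation of per-cell nuclear versus cytoplasmic median beta-catenin signal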
Dynein transport: dynein cargo transport inhibition; hit rate 0.47% among 220,000; z-score, hits read low; AID 1381; 3617.4 mouse cells, GR-EGFP nuclear translocation imaging; test concentration mostly 20 µM; stimulated with dexamethasone, 1 µM; hits give low values;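 active means plate z-score of nuclear minus cytoplasmic receptor signal below a set negative limit, without overly bright fluorescence or cell loss, cut at about -3.5 in these data, passing the limit was not always enough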;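 further: z-score of nuclear minus cytoplasmic ring GR-EGFP intensity difference per well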
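Buffer or medium – tet-free medium with charcoal-stripped serum · Signal – automated 10x imaging of fixed Hoechst-stained cells · Also added – dexamethasone agonist, 1.0 µM final, for 30 min · Incubation – induction 48 h, compound 1 h, agonist 30 min · Read-out – GR-EGFP nuclear translocation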
Autophagy HCS: autophagy modulation, high-content screen; hit rate 0.98% among 190,000; MEF GFP-LC3 puncta imaging; test concentration mostly 10 µM; calls only at 10 µM (by protocol);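 active means percentage of spot-positive cells more than 3 SD above its plate mean, without a fluorescence outlier flag or 80% toxicity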;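 further: spot-positive cell cutoff set from DMSO-treated cells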
Ins promoter up: MIN6 insulin promoter up-regulation | MIN6 insulin promoter-GFP reporter, high-content imaging; hits give high values | z-score at 5 µM | hit rate 0.3% among 190,000;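 active means z-score above 3 at 5 µM with at least 500 cells counted in the well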
MT stabilizer: microtubule stabilizers in HeLa cells. HeLa tubulin immunostaining HCS, 24 h; share of cells brighter than vehicle mean+2SD. % tubulin-high responders, % at 10 µM. hit rate 0.83% among 200,000;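 active means plate Z-score above 3 for both tubulin-high and condensed-nucleus cell shares, with cell loss under 80%, at 10 µM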;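 further: anti alpha tubulin signal scored within the nucleus-defined area of each cell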
Active calls of the source: *; i = inactive; ? = inconclusive; . = not tested or not shown; + = active, no number.

SMILES | bCat nuc transl | Dynein transport | Autophagy HCS | Ins promoter up | MT stabilizer
CC(=O)Nc1ccc(NC(=O)c2ccc(C)c(S(=O)(=O)Nc3cccc(C)c3)c2)cc1 | -3 | -0.59 | i | 0.19 | 2
Cn1cc(/C=C2\SC(=S)N(NC(=O)c3cccc(Cl)c3)C2=O)c2ccccc21 | -1 | 1.2 | . | 7.3* | .
Nc1cc(-c2cccc(Br)c2)nn1Cc1ccccc1 | 0 | 1.6 | + | 0.27 | 3
O=C(CCn1nnc2ccccc21)NNC(=O)C1CCCCC1 | . | -0.6 | i | 0.17 | 2
Cc1ccc(C(=O)Nc2cc3ccccc3oc2=O)cc1 | 84* | -0.47 | i | 0.36 | 33*
CCOC(=O)Nc1ccc2nc(N3CCCCCC3)sc2c1 | 84* | 0.46 | . | -0.41 | .
COCCNC(=O)c1cc(-c2ccccc2OC)on1 | 3 | 0.11 | . | -0.75 | 31*
COc1cccc(N2CCN(C(=O)c3[nH]c(C)c(C(C)=O)c3C)CC2)c1 | 60* | -0.63 | i | -0.09 | 29
O=C(Cc1ccccc1)NCc1cccnc1 | -1 | -0.79 | i | -0.19 | 3
CC[n+]1ccc(C(=O)NCc2ccccc2)cc1 | 3 | 0.23 | i | -0.45 | 6
Cc1ccccc1NCC(=O)N/N=C/c1c[nH]c2ccccc12 | 2 | -0.5 | i | 4* | 4
COc1ccccc1NC(=O)c1ccc(NC(=O)CN2C(=O)CN(C)C2=O)cc1 | -2 | -0.061 | i | -0.71 | 2
O=C(NNC(=S)NC1CC2C=CC1C2)c1cccnc1 (centres undefined) | -1 | -0.13 | . | -0.64 | .
CC1=CC2=NC(=O)/C(=C\c3ccc(-c4ccc(Cl)cc4)o3)C(=N)N2O1 | 3 | 2.4 | + | -0.03 | 5
CCOc1ccc(C(=O)Nc2ccc(NC(=O)c3ccco3)c(Cl)c2)cc1Br | -1 | -0.46 | i | 0.19 | 4
CC(=O)NC(=S)Nc1ccc(NC(=S)NC(=O)/C=C/c2ccco2)cc1 | 2 | -0.46 | . | . | .
CCOc1ccc(-c2cc(C(=O)N3CCN(C)CC3)c3ccccc3n2)cc1 | . | -0.23 | i | 0.77 | 2
COc1cccc(CC2(CO)CCN(Cc3ccc4cccc(F)c4n3)CC2)c1 | 0 | -0.1 | i | -0.53 | 2
COCCNC(=S)N(Cc1cc2cc(C)ccc2n2nnnc12)C1CCCC1 | -2 | 2.3 | i | 0.41 | 5
COc1cccc(NC(=O)c2ccc(NCCCN3CC(C)CC(C)C3)c([N+](=O)[O-])c2)c1 (centres undefined) | 1 | 0.32 | + | -0.81 | 3
Nc1nc(COc2ccccc2C=O)nc(Nc2ccccc2)n1 | 2 | 0.33 | . | . | .
COc1ccc(N2CCN(C(=O)c3cc4c(-c5cccc(OC)c5)nn(C)c4s3)CC2)cc1 | 0 | 0.12 | + | -1.4 | 4
O=C1N/C(=C/c2ccc(Br)s2)C(=O)N1c1ccccc1 | 0 | -0.37 | + | -0.35 | 2
Cc1ccc(-n2nnnc2SCn2nnc3ccccc3c2=O)cc1 | 5 | -0.12 | i | . | 2
CCN(CC)C(=O)C(=O)c1cn(CCOc2ccccc2)c2ccccc12 | 5 | -0.5 | i | -0.02 | 3
SMILES | bCat nuc transl | Dynein transport | Autophagy HCS | Ins promoter up | MT stabilizer
CCNC(=O)/C(=C/c1cccc([N+](=O)[O-])c1)NC(=O)c1ccc(C)cc1 | 0 | 0.13 | i | -0.16 | 5
C=CCN1C(=O)/C(=C/c2ccc(OCC(=O)O)cc2)S/C1=N/c1nccs1 | -1 | 2.8 | i | 0.45 | 3
Cc1cccc(NC2=C/C(=N/S(=O)(=O)c3cccs3)c3ccccc3C2=O)c1 | -2 | -0.34 | i | ? | 38
CCOC(=O)/C(C#N)=C\c1ccc(O)c(OC)c1 | -2 | -0.34 | i | -0.76 | 2
Cc1ccc(-c2csc(NC(=O)c3ccc(-c4ccccc4)cc3)n2)o1 | 0 | -1.3 | i | -0.82 | 7
COc1ccc(NC(=O)c2cccnc2)c([N+](=O)[O-])c1 | 3 | 2.3 | i | 0.37 | 22*
CCCN(CCC)C(=O)Cn1c(=O)c2ccccc2n2c(=S)sc(-c3ccccc3C)c12 | . | -1.6 | i | 0.03 | 1
CC(=O)c1cccc(NC(=O)Nc2c(C)nn(C)c2C)c1 | . | 0.78 | + | 0.19 | 3
O=C(/C=C/c1ccccc1)c1ccccc1 | -4 | -0.83 | i | . | 5
Cc1cc(/C=C2\SC(=S)NC2=O)c(C)n1-c1ccccc1 | -4 | 0.5 | . | 0.97 | .

From PubChem
